Active and inactive are the calls of the source. The rule behind the calls is not given here.
What was measured:
[1] = tested on: Saccharomyces cerevisiae; assay: Toxicity against yeast assessed as reduction in cell viability; format: organism-based
Outline: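 Control yeast strain carrying empty plasmid, induced in 2% galactose SC medium (pH 6.5) lacking leucine, with compounds at graded concentrations for 46–48 h at 30 °C. A600 was read. Toxicity value is the concentration inhibiting proliferation by 50%.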

[2] = Cytotoxicity against MDCK cells assessed as reduction in cell viability after 24 hrs by MTT assay; format: cell-based, Canis lupus familiaris; conditions: dog
Outline: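 MDCK cells were seeded at 2 × 10^4 per well and treated next day with graded concentrations in DMEM for 24 h. MTT (5 mg mL−1 solution) was added for 4 h at 37 °C, cells were lysed for 3 h, and A575 was read. CC50 is the concentration inhibiting cell growth by 50% versus control cultures.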

[3] = target: Matrix protein 2 (UniProt P0DOF8); assay: Inhibition of wild type Influenza A virus (A/chicken/Hubei/327/2004(H5N1)) M2 expressed in yeast cells after 46 to 48 hrs; format: cell-based
Matrix protein 2, sequence (P0DOF8 whole entry): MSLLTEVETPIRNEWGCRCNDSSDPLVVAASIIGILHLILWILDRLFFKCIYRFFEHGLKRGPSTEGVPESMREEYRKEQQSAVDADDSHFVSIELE
Outline: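 Yeast growth-restoration assay. Yeast carried the M2 coding sequence under the GAL1 promoter, grown in glucose SC medium (pH 6.5) lacking leucine, then washed and resuspended to A600 0.01 in 2% galactose SC medium. Compounds were added at graded concentrations; plates were incubated at 30 °C for 46–48 h and A600 was read. Hits were retested in triplicate for EC50.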

[4] = tested on: Influenza A virus; assay: (§1) Antiviral activity against amantadine-sensitive Influenza A virus (A/chicken/Hubei/327/2004(H5N1)) infected in MDCK cells assessed as reduction in early stage viral replication by measuring viral titer at 4 uM measured after 12 hrs by crystal violet staining-based plaque reduction assay during time-of-addition assay; format: functional, organism-based
[5] = tested on: Influenza A virus; assay: as §1, with “at 1.7” for “at 4”; format: functional, organism-based
[6] = tested on: Influenza A virus; assay: Antiviral activity against Influenza A virus H5N1; format: functional, organism-based
[7] = tested on: Influenza A virus; assay: Antiviral activity against Influenza A virus (H1N1); format: functional, organism-based
[8] = tested on: Influenza A virus; assay: as §1, with “at 1.9” for “at 4”; format: functional, organism-based

Question: Which Activity [1] does the source give for `O=[N+]([O-])c1ccc(S(=O)(=O)NCc2ccsc2)cc1` here?
Answer: > 224.6 µM

Question: What about the CC50 at 24 h [2] of the same compound?
Answer: 139 µM

Question: For `O=S(=O)(NCc1cc2ccccc2s1)c1ccccc1F`, which Activity [1] is on record?
Answer: > 180.5 µM

Question: And the EC50 [3]?
Answer: Not Active

Question: Which Activity [1] does the source give for `Cc1cc(CNS(=O)(=O)c2ccc(C#N)cc2)c(C)s1` here?
Answer: > 218.7 µM

Question: And the CC50 at 24 h [2]?
Answer: > 218 µM

Question: With `O=[N+]([O-])c1ccc(S(=O)(=O)NCc2ccc(Cl)s2)cc1` as the compound, how does the Activity [1] read?
Answer: > 201.3 µM

Question: What about the EC50 [3] of the same compound?
Answer: Not Active

Question: And the CC50 at 24 h [2]?
Answer: 128 µM

Question: Which Activity [1] does the source give for `Cc1cc(CNS(=O)(=O)c2ccc([N+](=O)[O-])cc2)c(C)s1` here?
Answer: > 205.3 µM

Question: What about the CC50 at 24 h [2] of the same compound?
Answer: > 204 µM

Question: Which Activity [1] does the source give for `O=S(=O)(NCc1csc2ccccc12)c1ccc(F)cc1` here?
Answer: 133.8 µM

Question: And the CC50 at 24 h [2]?
Answer: 98.6 µM

Question: With `NC(=O)c1nc(F)cnc1O` as the compound, how does the Activity [4] read?
Answer: Active

Question: For `O=[N+]([O-])c1ccc(S(=O)(=O)NCc2csc3ccccc23)cc1`, which Activity [1] is on record?
Answer: > 192.3 µM

Question: What about the CC50 at 24 h [2] of the same compound?
Answer: > 191 µM

Question: For `Cc1cc(CNS(=O)(=O)c2ccc(F)cc2)c(C)s1`, which Activity [1] is on record?
Answer: 120.2 µM

Question: And the EC50 [3]?
Answer: Not Active

Question: With `NC12CC3CC(CC(C3)C1)C2` [AMANTADINE] as the compound, how does the Activity [1] read?
Answer: > 443 µM

Question: And the Activity [5]?
Answer: Active

Question: What about the CC50 at 24 h [2] of the same compound?
Answer: > 100 µM

Question: For `O=S(=O)(NCc1cc2ccccc2s1)c1ccc(C(F)(F)F)cc1`, which Activity [1] is on record?
Answer: > 180.4 µM

Question: And the EC50 [3]?
Answer: Not Active

Question: And the CC50 at 24 h [2]?
Answer: > 180 µM

Question: With `Cc1cc(C(=O)NCCSCc2ccc([N+](=O)[O-])cc2)c(C)o1` as the compound, how does the EC50 [6] read?
Answer: 1.25 µM

Question: Which results are given for `O=S(=O)(NCc1csc2ccccc12)c1ccccc1F`?
Answer: Activity [1]: 59.1 µM; EC50 [3]: Not Active

Question: Which Activity [1] does the source give for `CC(=O)c1ccc(S(=O)(=O)NCc2csc3ccccc23)cc1` here?
Answer: > 194 µM

Question: And the CC50 at 24 h [2]?
Answer: > 193 µM

Question: Which Activity [1] does the source give for `O=S(=O)(NCc1csc2ccccc12)c1cccc(F)c1` here?
Answer: > 208.5 µM

Question: What about the EC50 [3] of the same compound?
Answer: Not Active

Question: For `O=S(=O)(NCc1cc2ccccc2s1)c1ccc(Br)cc1`, which Activity [1] is on record?
Answer: > 176.2 µM

Question: What about the EC50 [3] of the same compound?
Answer: Not Active

Question: And the CC50 at 24 h [2]?
Answer: > 174 µM

Question: For `N#Cc1ccc(S(=O)(=O)NCc2csc3ccccc23)cc1`, which Activity [1] is on record?
Answer: > 204 µM

Question: And the CC50 at 24 h [2]?
Answer: 122 µM

Question: What does the source list for `O=S(=O)(NCc1csc2ccccc12)c1ccc(C(F)(F)F)cc1`?
Answer: Activity [1]: > 180.4 µM; EC50 [3]: Not Active; CC50 at 24 h [2]: 94.8 µM

Question: For `O=S(=O)(NCc1csc2ccccc12)c1ccc(Cl)cc1`, which Activity [1] is on record?
Answer: 121.4 µM

Question: And the CC50 at 24 h [2]?
Answer: 69.6 µM

Question: Which results are given for `CCOC(=O)C1=C[C@@H](OC(CC)CC)[C@H](NC(C)=O)[C@@H](N)C1.O=P(O)(O)O` [OSELTAMIVIR PHOSPHATE]?
Answer: Activity [1]: > 214.5 µM; EC50 [3]: Not Active; CC50 at 24 h [2]: > 163 µM

Question: With `Cc1ccc(S(=O)(=O)NCc2csc3ccccc23)cc1` as the compound, how does the Activity [1] read?
Answer: > 211.08 µM

Question: What about the CC50 at 24 h [2] of the same compound?
Answer: > 210 µM

Question: With `Cc1ccc(S(=O)(=O)NCc2cc3ccccc3s2)cc1` as the compound, how does the Activity [1] read?
Answer: > 211.08 µM

Question: And the EC50 [3]?
Answer: Not Active

Question: What about the CC50 at 24 h [2] of the same compound?
Answer: > 210 µM

Question: Which Activity [1] does the source give for `O=S(=O)(NCc1cc2ccccc2s1)c1ccc(F)cc1` here?
Answer: > 208.5 µM

Question: What about the EC50 [3] of the same compound?
Answer: Not Active

Question: Which Activity [1] does the source give for `O=[N+]([O-])c1ccc(S(=O)(=O)NCc2cc3ccccc3s2)cc1` here?
Answer: > 192.3 µM

Question: And the EC50 [3]?
Answer: Not Active

Question: And the CC50 at 24 h [2]?
Answer: > 191 µM

Question: For `Cc1cc(CNS(=O)(=O)c2ccc(C#N)cc2)c(C)o1`, which Activity [1] is on record?
Answer: 168.8 µM

Question: And the CC50 at 24 h [2]?
Answer: 105 µM

Question: For `CC1CC2=C(NC(=O)NC2c2ccc(O)c(Br)c2)c2ccccc21` (stereo not drawn), which EC50 [7] is on record?
Answer: 0.032 µM

Question: And the EC50 [6]?
Answer: 0.032 µM

Question: Which results are given for `O=[N+]([O-])c1ccc(S(=O)(=O)NCc2cccs2)cc1`?
Answer: Activity [1]: 157.5 µM; CC50 at 24 h [2]: 133 µM

Question: Which results are given for `Cc1cc(CNS(=O)(=O)c2ccc(Cl)cc2)c(C)s1`?
Answer: Activity [1]: 114.1 µM; CC50 at 24 h [2]: 52.9 µM

Question: What does the source list for `O=S(=O)(NCc1cc2ccccc2s1)c1cccc(F)c1`?
Answer: Activity [1]: > 180.5 µM; EC50 [3]: Not Active

Question: For `O=S(=O)(NCc1cc2ccccc2s1)c1ccc(Cl)cc1`, which Activity [1] is on record?
Answer: > 198.3 µM

Question: What about the EC50 [3] of the same compound?
Answer: Not Active

Question: Which Activity [1] does the source give for `O=S(=O)(NCc1csc2ccccc12)c1ccc(Br)cc1` here?
Answer: 134.1 µM

Question: What about the CC50 at 24 h [2] of the same compound?
Answer: 87.1 µM

Question: With `O=[N+]([O-])c1ccc(S(=O)(=O)NCc2ccoc2)cc1` as the compound, how does the Activity [1] read?
Answer: > 237.4 µM

Question: And the CC50 at 24 h [2]?
Answer: > 236 µM

Question: For `N#Cc1ccc(S(=O)(=O)NCc2cc3ccccc3s2)cc1`, which Activity [1] is on record?
Answer: > 204 µM

Question: And the EC50 [3]?
Answer: Not Active

Question: Which Activity [1] does the source give for `Cc1cc(CNS(=O)(=O)c2ccc([N+](=O)[O-])cc2)c(C)o1` here?
Answer: > 215.9 µM

Question: And the CC50 at 24 h [2]?
Answer: > 152 µM

Question: With `Cc1cc(CNS(=O)(=O)c2ccc(Br)cc2)c(C)s1` as the compound, how does the Activity [8] read?
Answer: Active

Question: What about the Activity [1] of the same compound?
Answer: 133.2 µM

Question: What about the CC50 at 24 h [2] of the same compound?
Answer: 56.4 µM

Question: What does the source list for `Cc1cc(CNS(=O)(=O)c2ccc(F)cc2)c(C)o1`?
Answer: Activity [1]: > 236.5 µM; CC50 at 24 h [2]: 138 µM

Question: With `Cc1cc(CNS(=O)(=O)c2ccc(Cl)cc2)c(C)o1` as the compound, how does the Activity [1] read?
Answer: 123.43 µM

Question: What about the CC50 at 24 h [2] of the same compound?
Answer: 55.7 µM

Question: What does the source list for `Cc1cc(CNS(=O)(=O)c2ccc(Br)cc2)c(C)o1`?
Answer: Activity [1]: 72.6 µM; CC50 at 24 h [2]: 29.6 µM
